What was measured:
human = assay: concentration in blood after dosing; negative times count back from the end of exposure; conditions: dosed: methylethylketone, 400 ppm, inhalation, duration: 4 hr, male
Summary of the method: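 Points were largely digitised from plot screenshots with WebPlotDigitizer or otherwise copied from tables, and they remain in the units each source reported. They come from published in vivo toxicokinetic studies and two structured collections. Sampling and analytical methods follow each source and were often not reported.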

Rat [1] = assay: concentration in plasma after dosing; conditions: dosed: Isoeugenol, 17 mg/kg, oral, Female, F344/N
Rat [2] = assay: concentration in plasma after dosing; conditions: dosed: Isoeugenol, 17 mg/kg, oral, Female, F344/N; remark: listed apart in the source
Rat [3] = assay: concentration in plasma after dosing; conditions: dosed: Isoeugenol, 70 mg/kg, oral, Male, F344/N
Rat [4] = assay: concentration in plasma after dosing; conditions: dosed: Isoeugenol, 17 mg/kg, oral, Female, F344/N; remark: listed apart in the source
Rat [5] = assay: concentration in plasma after dosing; conditions: dosed: Isoeugenol, 17 mg/kg, oral, Female, F344/N; remark: listed apart in the source
Rat [6] = assay: concentration in plasma after dosing; conditions: 2 min; dosed: Isoeugenol; 17 mg/kg; oral; Male; F344/N
Rat [7] = assay: concentration in plasma after dosing; conditions: dosed: Isoeugenol, 17 mg/kg, oral, Female, F344/N; remark: listed apart in the source
Rat [8] = assay: concentration in plasma after dosing; conditions: dosed: Isoeugenol, 17 mg/kg, oral, Male, F344/N
Rat [9] = assay: concentration in plasma after dosing; conditions: 5 min; dosed: Isoeugenol; 17 mg/kg; oral; Male; F344/N
Rat [10] = assay: concentration in plasma after dosing; conditions: dosed: Isoeugenol, 17 mg/kg, oral, Female, F344/N; remark: listed apart in the source
Rat [11] = assay: concentration in plasma after dosing; conditions: 0.5 h; dosed: Isoeugenol; 70 mg/kg; oral; Male; F344/N
Rat [12] = assay: concentration in plasma after dosing; conditions: dosed: Isoeugenol, 70 mg/kg, oral, Male, F344/N; remark: listed apart in the source
Rat [13] = assay: concentration in plasma after dosing; conditions: dosed: Isoeugenol, 17 mg/kg, oral, Female, F344/N; remark: listed apart in the source
Rat [14] = assay: concentration in plasma after dosing; conditions: dosed: Isoeugenol, 70 mg/kg, oral, Male, F344/N; remark: listed apart in the source
Rat [15] = assay: concentration in plasma after dosing; conditions: dosed: Isoeugenol, 17 mg/kg, oral, Female, F344/N; remark: listed apart in the source
Rat [16] = assay: concentration in plasma after dosing; conditions: dosed: Isoeugenol, 17 mg/kg, oral, Male, F344/N; remark: listed apart in the source
Rat [17] = assay: concentration in plasma after dosing; conditions: dosed: Isoeugenol, 17 mg/kg, oral, Female, F344/N; remark: listed apart in the source
rat [18] = assay: concentration in blood after dosing; conditions: dosed: styrene, 3000 ppm, dermal, duration: 4 hr, male, F344
Rat [19] = assay: concentration in plasma after dosing; conditions: dosed: Tetralin, 20 mg/kg, iv, Female, Harlan Sprague Dawley
Rat [20] = assay: concentration in plasma after dosing; conditions: dosed: Tetralin, 20 mg/kg, iv, Female, Harlan Sprague Dawley; remark: listed apart in the source
Rat [21] = assay: concentration in plasma after dosing; conditions: 2 h; dosed: Tetralin; 20 mg/kg; iv; Female; Harlan Sprague Dawley
Rat [22] = assay: concentration in plasma after dosing; conditions: dosed: Tetralin, 20 mg/kg, iv, Female, Harlan Sprague Dawley; remark: listed apart in the source
Rat [23] = assay: concentration in plasma after dosing; conditions: dosed: Tetralin, 2 mg/kg, iv, Male, Harlan Sprague Dawley
Rat [24] = assay: concentration in plasma after dosing; conditions: dosed: Tetralin, 2 mg/kg, iv, Male, Harlan Sprague Dawley; remark: listed apart in the source
Rat [25] = assay: concentration in plasma after dosing; conditions: dosed: Tetralin, 20 mg/kg, iv, Female, Harlan Sprague Dawley; remark: listed apart in the source
Rat [26] = assay: concentration in plasma after dosing; conditions: dosed: Tetralin, 2 mg/kg, iv, Male, F344
Rat [27] = assay: concentration in plasma after dosing; conditions: dosed: Tetralin, 2 mg/kg, iv, Male, Harlan Sprague Dawley; remark: listed apart in the source
Rat [28] = assay: concentration in plasma after dosing; conditions: dosed: Tetralin, 2 mg/kg, iv, Male, F344; remark: listed apart in the source
Rat [29] = assay: concentration in plasma after dosing; conditions: 2 h; dosed: Tetralin; 2 mg/kg; iv; Male; Harlan Sprague Dawley

## CCC(C)=O [methylethylketone]
human; 0.1276 h
  concentration in blood: 272 µM
human; 0.2874 h
  concentration in blood: 258 µM
human; 0.4715 h
  concentration in blood: 227 µM
human; 0.9608 h
  concentration in blood: 208 µM
human; 1.479 h
  concentration in blood: 139 µM
human; 1.973 h
  concentration in blood: 122 µM
human; 2.966 h
  concentration in blood: 102 µM
human; 4.323 h
  concentration in blood: 54.9 µM
human; 4.977 h
  concentration in blood: 22.4 µM
human; 5.98 h
  concentration in blood: 16.2 µM
human; 6.983 h
  concentration in blood: 7.11 µM
human; -64 s, during exposure
  concentration in blood: 309 µM
human; -1.011 h, during exposure
  concentration in blood: 276 µM
human; -1.994 h, during exposure
  concentration in blood: 218 µM
human; -2.503 h, during exposure
  concentration in blood: 181 µM
human; -2.992 h, during exposure
  concentration in blood: 143 µM
human; -3.486 h, during exposure
  concentration in blood: 115 µM
human; -3.661 h, during exposure
  concentration in blood: 84.6 µM
human; -3.826 h, during exposure
  concentration in blood: 72.5 µM

## C/C=C/c1ccc(O)c(OC)c1 [Isoeugenol]
Rat [1]; 5 min
  concentration in plasma: 355 ng/mL
Rat [1]; 1.5 h
  concentration in plasma: 52.9 ng/mL
Rat [2]; 10 min
  concentration in plasma: 500 ng/mL
Rat [2]; 4 h
  concentration in plasma: 28.5 ng/mL
Rat [3]; 5 min
  concentration in plasma: 1020 ng/mL
Rat [3]; 5 h
  concentration in plasma: 106 ng/mL
Rat [4]; 10 min
  concentration in plasma: 430 ng/mL
Rat [4]; 5 h
  concentration in plasma: 28.3 ng/mL
Rat [5]; 20 min
  concentration in plasma: 86.9 ng/mL
Rat [5]; 1.5 h
  concentration in plasma: 33.6 ng/mL
Rat [6]
  concentration in plasma: 35.6 ng/mL
Rat [7]; 5 min
  concentration in plasma: 375 ng/mL
Rat [7]; 6 h
  concentration in plasma: 160 ng/mL
Rat [8]; 0.5 h
  concentration in plasma: 130 ng/mL
Rat [8]; 2 h
  concentration in plasma: 35.7 ng/mL
Rat [9]
  concentration in plasma: 194 ng/mL
Rat [10]; 2 min
  concentration in plasma: 69.1 ng/mL
Rat [10]; 2 h
  concentration in plasma: 23.2 ng/mL
Rat [11]
  concentration in plasma: 469 ng/mL
Rat [12]; 20 min
  concentration in plasma: 557 ng/mL
Rat [12]; 4 h
  concentration in plasma: 339 ng/mL
Rat [13]; 0.75 h
  concentration in plasma: 52.2 ng/mL
Rat [13]; 3 h
  concentration in plasma: 16.3 ng/mL
Rat [14]; 10 min
  concentration in plasma: 850 ng/mL
Rat [14]; 1.5 h
  concentration in plasma: 97 ng/mL
Rat [15]; 1 h
  concentration in plasma: 22.7 ng/mL
Rat [15]; 3 h
  concentration in plasma: 29.5 ng/mL
Rat [16]; 1 h
  concentration in plasma: 28.4 ng/mL
Rat [16]; 3 h
  concentration in plasma: 68.6 ng/mL
Rat [17]; 20 min
  concentration in plasma: 311 ng/mL
Rat [17]; 8 h
  concentration in plasma: 31.8 ng/mL

## C=Cc1ccccc1 [styrene]
Rat [18]; 0.5 h
  concentration in blood: 1550 ng/mL
Rat [18]; 1 h
  concentration in blood: 3450 ng/mL
Rat [18]; 2 h
  concentration in blood: 4650 ng/mL
Rat [18]; 3 h
  concentration in blood: 8180 ng/mL
Rat [18]; 4 h
  concentration in blood: 8810 ng/mL

## c1ccc2c(c1)CCCC2 [Tetralin]
Rat [19]; 0.25 h
  concentration in plasma: 11.4 µg/g
Rat [19]; 6 h
  concentration in plasma: 0.104 µg/g
Rat [20]; 0.75 h
  concentration in plasma: 2.33 µg/g
Rat [20]; 12 h
  concentration in plasma: 0.0285 µg/g
Rat [21]
  concentration in plasma: 0.52 µg/g
Rat [22]; 1 h
  concentration in plasma: 1.98 µg/g
Rat [22]; 24 h
  concentration in plasma: 0.0136 µg/g
Rat [23]; 0.75 h
  concentration in plasma: 0.0973 µg/g
Rat [23]; 12 h
  concentration in plasma: 0.00173 µg/g
Rat [24]; 0.2533 h
  concentration in plasma: 0.362 µg/g
Rat [24]; 6 h
  concentration in plasma: 0.00512 µg/g
Rat [25]; 1 h
  concentration in plasma: 0.797 µg/g
Rat [25]; 24 h
  concentration in plasma: 0.00536 µg/g
Rat [26]; 0.09 h
  concentration in plasma: 1.33 µg/g
Rat [26]; 4 h
  concentration in plasma: 0.0088 µg/g
Rat [27]; 1 h
  concentration in plasma: 0.0468 µg/g
Rat [27]; 24 h
  concentration in plasma: 0.00083 µg/g
Rat [28]; 0.5033 h
  concentration in plasma: 0.216 µg/g
Rat [28]; 8 h
  concentration in plasma: 0.00356 µg/g
Rat [29]
  concentration in plasma: 0.0179 µg/g
